# Assay results published in ChEMBL document CHEMBL4118256, “Second Generation of Mannich Base-Type Derivatives with in Vivo Activity against Trypanosoma cruzi” (J Med Chem, 2018).
# Activity calls are given as the source filed them. The rule behind the calls is not given here.
# What was measured:
# Mus musculus [1] = experiment: (§1) Nephrotoxicity in Balb/c mouse infected with Trypanosoma cruzi MHOM/Pe/2011/Arequipa DTU 5 trypamastigotes assessed as increase in uric acid level in serum at 100 mg/kg, po once daily for 5 consecutive days starting from day 75 post infection measured on day 81 post infection by biochemical analysis relative to control; type: toxicity, organism-based; conditions: in vivo
# Mus musculus [2] = experiment: as §1, with “10” for “75”, “127” for “81”; type: toxicity, organism-based; conditions: in vivo
# Trypanosoma cruzi [3] = experiment: Antitrypanosomal activity against Trypanosoma cruzi MHOM/Pe/2011/Arequipa DTU 5 trypamastigotes infected in Balb/c mouse assessed as reduction in parasitaemia level at 100 mg/kg, po once daily for 5 consecutive days starting from day 10 post infection measured up to day 50 post infection by Neubauer chamber method; type: functional, organism-based
# Trypanosoma cruzi [4] = experiment: Antitrypanosomal activity against Trypanosoma cruzi MHOM/Pe/2011/Arequipa DTU 5 trypamastigotes infected in Balb/c mouse assessed as parasitaemia reactivation at 100 mg/kg, po pretreated once daily for 5 consecutive days starting from day 10 post infection followed by cyclophosphamide-induced immunosuppression on day 100 post infection every 4 days for a maximum of 3 doses measured up to 1 week post immunosuppression by Neubauer chamber method; type: functional
# Trypanosoma cruzi [5] = experiment: (§2) Antitrypanosomal activity against Trypanosoma cruzi MHOM/Pe/2011/Arequipa DTU 5 trypamastigotes infected in Balb/c mouse assessed as reduction in parasitaemia reactivation in esophagus tissue at 100 mg/kg, po pretreated once daily for 5 consecutive days starting from day 75 post infection followed by cyclophosphamide-induced immunosuppression on day 100 post infection every 4 days for a maximum of 3 doses measured on day 127 post infection by PCR method; type: functional; set-up: scale not given: the % may be the effect or the level left
# Method in brief: (§3)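 Necropsy on day 127 pi after oral treatment and cyclophosphamide immunosuppression. Tissue DNA was amplified by PCR targeting the ~300 bp T. cruzi SOD gene, 200 nM each primer, 30 cycles with 55.5 °C annealing. Products run on 2 % agarose; positive organs counted out of six mice.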
# Trypanosoma cruzi [6] = experiment: as §2, with “stomach” for “esophagus”; type: functional; set-up: scale not given: the % may be the effect or the level left
# Trypanosoma cruzi [7] = experiment: as §2, with “heart” for “esophagus”; type: functional; set-up: scale not given: the % may be the effect or the level left; method in brief: as §3
# Mus musculus [8] = experiment: as §1, with “Hepatotoxicity” for “Nephrotoxicity”, “total bilirubin” for “uric acid”, “level” for “level in serum”, “20” for “100”, “127” for “81”; type: toxicity, organism-based; conditions: in vivo
# Mus musculus [9] = experiment: as §1, with “decrease” for “increase”, “urea” for “uric acid”, “20” for “100”, “10” for “75”, “16” for “81”; type: toxicity, organism-based; set-up: scale not given: the % may be the effect or the level left; conditions: in vivo
# Mus musculus [10] = experiment: as §1, with “Hepatotoxicity” for “Nephrotoxicity”, “ratio of serum AST to GOT” for “uric acid”, “level” for “level in serum”, “20” for “100”, “10” for “75”, “16” for “81”; type: toxicity, organism-based; conditions: in vivo
# Mus musculus [11] = experiment: as §1, with “decrease” for “increase”, “urea” for “uric acid”, “20” for “100”, “127” for “81”; type: toxicity, organism-based; set-up: scale not given: the % may be the effect or the level left; conditions: in vivo
# Mus musculus [12] = experiment: Toxicity in Balb/c mouse assessed as death at 20 mg/kg, po once daily for 5 consecutive days starting from day 75 post infection; type: organism-based; conditions: in vivo
# Method in brief: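 Female BALB/c mice (8-10 weeks, 20-25 g), groups of six, infected i.p. with 5 x 10^5 Arequipa bloodstream trypomastigotes. Dosing was oral, 20 mg·kg-1 per day for 5 days, given as a 2 mg·mL-1 suspension in 5% DMSO/0.5% hydroxypropyl methylcellulose. Treatment started day 10 pi (acute phase) or day 75 pi (chronic phase). Deaths and body-mass loss were monitored during and after treatment.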
# Mus musculus [13] = experiment: as §1, with “decrease” for “increase”, “urea” for “uric acid”, “20” for “100”; type: toxicity, organism-based; set-up: scale not given: the % may be the effect or the level left; conditions: in vivo
# Trypanosoma cruzi [14] = experiment: Antitrypanosomal activity against Trypanosoma cruzi MHOM/Pe/2011/Arequipa DTU 5 trypamastigotes infected in Balb/c mouse assessed as reduction in splenomegaly at 20 mg/kg, po once daily for 5 consecutive days starting from day 75 post infection measured on day 127 post infection relative to control; type: functional, organism-based
# Mus musculus [15] = experiment: as §1, with “Cardiotoxicity” for “Nephrotoxicity”, “change” for “increase in uric acid level”, “serum LDH level” for “serum”, “20” for “100”, “10” for “75”, “127” for “81”; type: toxicity, organism-based; conditions: in vivo
# Method in brief: (§4)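 Serum clinical chemistry in Arequipa-infected female BALB/c mice. Oral 20 mg·kg-1 per day for 5 days, started day 10 or day 75 pi. Samples taken at day 16 pi or day 81 pi, and on necropsy day. Markers: CK-MB and LDH (U/L), AST, ALT and alkaline phosphatase (U/L), total bilirubin. Results scored relative to infected untreated controls; uninfected reference n = 15.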
# Mus musculus [16] = experiment: as §1, with “Hepatotoxicity” for “Nephrotoxicity”, “ratio of serum AST to GOT” for “uric acid”, “level” for “level in serum”, “20” for “100”; type: toxicity, organism-based; conditions: in vivo
# Trypanosoma cruzi [17] = experiment: Antitrypanosomal activity against Trypanosoma cruzi MHOM/Pe/2011/Arequipa DTU 5 trypamastigotes infected in Balb/c mouse assessed as reduction in parasitaemia reactivation at 20 mg/kg, po pretreated once daily for 5 consecutive days starting from day 10 post infection followed by cyclophosphamide-induced immunosuppression on day 100 post infection every 4 days for a maximum of 3 doses measured up to 1 week post immunosuppression by Neubauer chamber method; type: functional; set-up: scale not given: the % may be the effect or the level left
# Method in brief: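 Female BALB/c mice (8-10 weeks, 20-25 g), groups of six, infected i.p. with 5 x 10^5 bloodstream trypomastigotes in 0.2 mL PBS; oral dosing 20 mg·kg-1 per day for 5 days in 5% DMSO/0.5% HPMC vehicle. After day 100 pi, cyclophosphamide 200 mg·kg-1 i.p. every 4 days, up to three doses. Within 1 week after the last dose, fresh-blood bloodstream trypomastigotes counted in a Neubauer chamber. Reactivation expressed relative to untreated infected controls.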
# Mus musculus [18] = experiment: as §1, with “Hepatotoxicity” for “Nephrotoxicity”, “alkaline phosphatase” for “uric acid”, “level” for “level in serum”, “20” for “100”, “127” for “81”; type: toxicity, organism-based; conditions: in vivo
# Mus musculus [19] = experiment: as §1, with “Hepatotoxicity” for “Nephrotoxicity”, “alkaline phosphatase” for “uric acid”, “level” for “level in serum”, “20” for “100”; type: toxicity, organism-based; conditions: in vivo
# Mus musculus [20] = experiment: as §1, with “Hepatotoxicity” for “Nephrotoxicity”, “change” for “increase”, “ratio of serum ALT to GPT” for “uric acid”, “level” for “level in serum”, “20” for “100”, “127” for “81”; type: toxicity, organism-based; conditions: in vivo; method in brief: as §4
# Mus musculus [21] = experiment: as §1, with “change” for “increase”, “20” for “100”, “10” for “75”, “127” for “81”; type: toxicity, organism-based; conditions: in vivo
# Trypanosoma cruzi [22] = experiment: as §2, with “in lung” for “in esophagus”, “at 20” for “at 100”, “day 10” for “day 75”; type: functional; set-up: scale not given: the % may be the effect or the level left; method in brief: as §3
# Mus musculus [23] = experiment: as §1, with “Cardiotoxicity” for “Nephrotoxicity”, “change” for “increase”, “ratio of creatine kinase” for “uric acid level”, “muscle to brain” for “serum”, “20” for “100”, “127” for “81”; type: toxicity, organism-based; conditions: in vivo; method in brief: as §4
# Mus musculus [24] = experiment: as §1, with “Hepatotoxicity” for “Nephrotoxicity”, “ratio of serum AST to GOT” for “uric acid”, “level” for “level in serum”, “10” for “75”, “16” for “81”; type: toxicity, organism-based; conditions: in vivo
# Mus musculus [25] = experiment: as §1, with “decrease” for “increase”, “127” for “81”; type: toxicity, organism-based; set-up: scale not given: the % may be the effect or the level left; conditions: in vivo
smiles,measurement,setting,value
COc1ccc(C(=O)CCN2CCN(c3ccc(F)cc3)CC2)cc1,Activity,Mus musculus [1],<= 10%
same,Activity,Mus musculus [2],<= 10%
COc1ccc(C(=O)CCN2CCN(c3ccc(Cl)cc3)CC2)cc1,Activity,Trypanosoma cruzi [3],Active
same,Activity,Trypanosoma cruzi [4],12%
same,Activity,Trypanosoma cruzi [5],78%
same,Activity,Trypanosoma cruzi [6],78%
same,Activity,Trypanosoma cruzi [7],78%
O=C(Cn1ccnc1[N+](=O)[O-])NCc1ccccc1 [BENZNIDAZOLE],Activity,Mus musculus [8],<= 20%
same,Activity,Mus musculus [9],<= 30%
same,Activity,Mus musculus [10],> 40%
same,Activity,Mus musculus [11],<= 30%
same,Activity,Mus musculus [12],Non-Toxic
same,Activity,Mus musculus [13],<= 30%
same,Activity,Trypanosoma cruzi [14],Active
same,Activity,Mus musculus [15],< 10%
same,Activity,Mus musculus [16],<= 20%
same,Activity,Trypanosoma cruzi [17],75%
same,Activity,Mus musculus [18],<= 20%
same,Activity,Mus musculus [19],> 40%
same,Activity,Mus musculus [20],< 10%
same,Activity,Mus musculus [21],< 10%
same,Activity,Trypanosoma cruzi [22],33%
same,Activity,Mus musculus [23],< 10%
COc1ccc(C(=O)CCN2CCN(c3ccc([N+](=O)[O-])cc3)CC2)cc1,Activity,Mus musculus [24],> 40%
same,Activity,Mus musculus [25],<= 30%
